Screens deposited in PubChem by several laboratories.
Cardiac RTF inh = cardiac RTF calcium desensitization | inhibition, % at 7.15 µM | actives 0.12% (n = 340,000) | IANBD-labeled cardiac RTF, Ca2+ fluorescence | P19429+P45379;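 active means inhibition above the mean inhibition of all tested compounds plus 3 SD, cut at about 17% in these data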;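 further: assay run at fixed EC70 calcium of 1.6 mM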
Keap1 Nrf2 FP = Keap1-Nrf2 (human) interaction inhibition | Q14145 | inhibition, % at 9.4 µM | actives 0.15% (n = 340,000) | Keap1 Kelch-Nrf2 peptide fluorescence polarization, 1536-well; in the data active means inhibition above about 12%;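 further: human Keap1 Kelch domain with fluorescein labeled Nrf2 9mer peptide probe; 0% = neutral control wells and 100% = peptide positive control; higher means more block of Keap1 binding to Nrf2 peptide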
Target sequence (Q14145 whole entry, looked up, the tested form may be a part): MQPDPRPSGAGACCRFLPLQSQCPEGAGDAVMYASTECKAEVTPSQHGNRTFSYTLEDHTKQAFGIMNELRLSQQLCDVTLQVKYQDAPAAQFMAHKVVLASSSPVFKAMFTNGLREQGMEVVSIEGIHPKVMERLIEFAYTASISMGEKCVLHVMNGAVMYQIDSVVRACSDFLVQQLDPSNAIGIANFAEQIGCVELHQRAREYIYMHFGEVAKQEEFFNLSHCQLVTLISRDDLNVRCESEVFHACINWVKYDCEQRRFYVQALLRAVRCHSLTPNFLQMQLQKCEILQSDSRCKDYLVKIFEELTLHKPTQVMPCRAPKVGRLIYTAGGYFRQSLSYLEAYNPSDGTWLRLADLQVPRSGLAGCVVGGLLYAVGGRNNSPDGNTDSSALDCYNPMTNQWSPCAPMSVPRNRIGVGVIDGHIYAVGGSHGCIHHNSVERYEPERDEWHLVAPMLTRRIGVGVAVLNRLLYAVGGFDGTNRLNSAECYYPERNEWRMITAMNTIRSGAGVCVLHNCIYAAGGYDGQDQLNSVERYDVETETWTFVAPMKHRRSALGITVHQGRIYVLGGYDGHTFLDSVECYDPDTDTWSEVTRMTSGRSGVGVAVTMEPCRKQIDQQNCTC
CAL PDZ FP-1 = CAL PDZ (human) peptide binding inhibition. Q9HD26. purified CAL PDZ, TMR-peptide fluorescence polarization, 1 h. inhibition, % at 24.9 µM. actives 0.92% (n = 300,000). AID 602252;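 active means mean inhibition of at least 30% with at least half of replicates also reaching 30%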;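 further: 0% = DMSO neutral control and 100% = excess unlabeled competitor peptide PRC23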
cardiac RTF act = increases calcium sensitivity of human cardiac regulated thin filaments. AID 493008. P19429+P45379. IANBD-labeled TnC RTF fluorescence at EC20 calcium; 0% EC20 calcium, 100% full calcium. activation, % at 7.2 µM. actives 0.24% (n = 340,000);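 active means activation above the mean over all tested compounds plus 3 SD, cut at about 30% in these data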;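 further: rise in fluorescence read as greater calcium sensitivity of cardiac thin filaments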
LANA DNA inh = blocks KSHV LANA C-terminal domain binding to DNA | MBP-C-LANA/FAM-LBS DNA binding, fluorescence polarization | inhibition, % at 9 µM | actives 0.078% (n = 340,000) | AID 504423;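 active means highest replicate inhibition at or above 60% at 9 µM, even if other replicates fall short; inactive means all replicates below 60% inhibition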;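 further: 0% = neutral control wells and 100% = 4 µM acridine orange control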
CAL PDZ FP-2 = inhibitors of human CAL PDZ peptide binding; Q9HD26; purified CAL PDZ, TMR-peptide fluorescence polarization, 1 h; inhibition, % at 20 µM; actives 0.02% (n = 330,000); AID 504414;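 active means highest replicate inhibition of at least 40%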;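 further: plate controls were DMSO neutral control wells for no effect and unlabeled competitor peptide control wells for full effect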
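Control set: unlabelled peptide and DMSO controls / Material: purified CerCALP PDZ construct / Timing: 1 h incubation at room temperature before polarization reading / Doses: 20 µM, one dose / Detection: fluorescence polarization (mP)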
The depositor's hits bear a star; i = inactive; u = inconclusive; x = no result shown; + = active, no number. The list is not random: actives were taken first. Their share in the collection is about 1.3%.

SMILES	Cardiac RTF inh	Keap1 Nrf2 FP	CAL PDZ FP-1	cardiac RTF act	LANA DNA inh	CAL PDZ FP-2
CCOC(=O)CNC(=O)c1c(C)nn(C)c1Cl	5	-2	3	0	-1	0
CC1CC(C)CN(C(=O)CCC(=O)Nc2nnc(C(C)C)s2)C1 (centres undefined)	-1	3	-1	9	2	-1
O=C1c2cccc3c([N+](=O)[O-])ccc(c23)C(=O)N1Cc1cccnc1	-18	u	37*	20	2	1
CN1CCc2c(sc(/N=C/c3cccs3)c2C(N)=O)C1	-16	-15	0	31*	6	x
Cc1ccc(C(=O)NCC(=O)Nc2ccc(S(=O)(=O)Nc3cc(C)nc(C)n3)cc2)cc1	7	-1	-3	-1	-1	0
NC(=O)c1c(N)sc2c1CCC2	-1	-8	1	-1	1	0
NC(=O)NC(Cc1ccccc1)C(=O)NNC(=O)COc1ccccc1Cl (centres undefined)	-2	-6	-1	2	2	0
Cc1ccc2ccc(C(Nc3cccc(C(F)(F)F)c3)c3cccnc3)c(O)c2n1 (centres undefined)	-6	0	43*	-4	0	0
Brc1ccc(C2=CC(c3cccs3)n3ncnc3N2)cc1 (centres undefined)	i	55*	-1	707*	101*	-7
CCC(C(=O)NN1C(=O)c2ccccc2C1=O)c1ccccc1 (centres undefined)	-2	1	-6	-3	3	45*
COCc1cc(Sc2cccc(Cl)c2Cl)nc(-c2ccccc2)n1	-8	1	36*	-2	-1	-1
CC(CC(=O)O)CC(=O)Nc1nncs1 (centres undefined)	4	-1	53*	-6	11	1
O=C(NCc1ccc(Cl)cc1)c1ccc(CNc2c(N3CCOCC3)c(=O)c2=O)cc1	1	-6	69*	3	3	-1
COc1cc(OC)c(OC)cc1/C=C/C(=O)c1ccc(NS(=O)(=O)c2ccc(C)cc2)cc1	-29	-5	-1	35*	0	0
COCC(C)n1c(SCC(=O)N2CC(=O)Nc3ccccc32)nc2ccccc2c1=O (centres undefined)	-4	1	47*	3	1	-2
CN(CC(=O)Nc1ccc(F)c(F)c1F)C(=O)C1=NN(c2ccccc2)C(=O)CC1	-5	0	31*	2	1	0
CC(=O)C1=C(C)NC(=S)NC1c1cc([N+](=O)[O-])ccc1O (centres undefined)	2	-2	64*	3	0	2
O=C(Cc1ccc(Br)cc1)NCCc1ccc(Cl)cc1Cl	-18	-1	-3	7	-1	0
CCN(CC)C(=O)C1CCN(S(=O)(=O)c2ccc3c(c2)CCCN3C(=O)C2CCC2)CC1	-7	2	-4	-4	-1	0
CCOc1ccc(N2C(=O)CSC2=S)cc1	-2	-7	x	4	1	0
CCc1nnc(NC(=O)CCS(=O)(=O)Cc2ccccc2)s1	0	-1	0	-8	-1	-2
O=C(Oc1c(CN2CCOCC2)cc(Cl)c2cccnc12)c1ccccc1	-6	3	47*	-2	0	0
Cc1ccc(CNC(=O)c2cccc3c2C(=O)c2ccc(N4CCOCC4)cc2S3(=O)=O)cc1	-13	-11	-3	10	9	-1
COc1cc(/C=C2\Oc3cc(O)ccc3C2=O)ccc1O	-50	-26	-4	41*	-12	0
Cc1ccc(C(=O)CCC(=O)NC2CCCC(C)C2C)cc1 (centres undefined)	-1	0	90*	-4	1	-2
SMILES	Cardiac RTF inh	Keap1 Nrf2 FP	CAL PDZ FP-1	cardiac RTF act	LANA DNA inh	CAL PDZ FP-2
O=C(/C=C/c1ccccc1Cl)N(Cc1ccccc1)C1CCS(=O)(=O)C1 (centres undefined)	0	0	6	-5	1	-4
CSc1ccccc1OCc1cc(C(=O)N2CCN(c3ccccc3)CC2C)no1 (centres undefined)	-3	-3	69*	-2	-2	0
O=C(COC(=O)C(CO)NS(=O)(=O)c1ccc(Br)cc1)Nc1ccc2c(c1)OCCO2 (centres undefined)	-8	-9	47*	-2	0	0
COc1ccc(C(C)NC(=O)c2ccc(Cl)cc2)cc1OC (centres undefined)	-14	-5	-3	-5	1	1
CC(=O)Nc1ccc2c(c1)Cc1c-2cc(Br)c(N)c1Br	2	0	-4	-1	-7	0
Cc1cccn2c(=O)c(C(=O)NCCCN3CC(C)CC(C)C3)c(O)nc12 (centres undefined)	-5	-4	-2	3	-1	-1
O=C1CSCC(=O)N1Cc1ccc(Cl)c(Cl)c1	-5	0	43*	0	-2	x
N#Cc1ccc(NC(=S)NCCN2CCOCC2)cc1	-3	1	91*	2	-2	-1
CC(C)N1C(=O)S/C(=C\c2ccc(-c3ccc(Cl)c(C(=O)O)c3)o2)C1=O	5	-4	-5	1	1	-3
O=C(NCC1CCCO1)c1cccc2c1C(=O)c1ccc(N3CCC(Cc4ccccc4)CC3)cc1S2(=O)=O (centres undefined)	-162	0	-2	61*	6	0
COc1cc(/C=C/C(=O)OCC(=O)Nc2ccc(S(=O)(=O)N3CCCC3)cc2)ccc1O	0	0	-2	8	2	-2
COc1ccccc1NC(=O)CSc1nncn1-c1ccccc1	-7	2	-5	-1	2	0
CCC(CC)c1nnc(NC(=O)CCS(=O)(=O)Cc2ccccc2)s1	0	4	41*	-8	-1	-1
C=CCNC(=O)NC(=O)c1csc([N+](=O)[O-])c1	-2	-1	4	1	-2	-1
CCCCc1c(O)nc(SCC(=O)N2CCCCC2)n(-c2ccccc2C)c1=O	-11	1	54*	9	-1	-1
O=C(CCc1ccccc1)NCCS(=O)(=O)N1CCN(c2ccccc2)CC1	-11	-2	-1	-4	0	-3
CCn1c(/C=C/N(C(C)=O)c2ccccc2)[n+](CC)c2ccc(Cl)cc21	-1	-2	-2	1	-1	-3
CN(CC(=O)NNC(=O)Cc1ccccc1F)S(=O)(=O)c1ccc(Cl)cc1	3	-1	-5	0	1	-3
O=C(COC(=O)c1ccc(Br)o1)NCc1ccc(Cl)cc1	6	-2	31*	0	0	0
CC(=O)n1nc(-c2ccncc2)nc1SCC(=O)Nc1cccc(Cl)c1	-29	0	45*	6	-1	-2
CCOC(=O)CNc1cccc(C(F)(F)F)c1	-1	-1	x	5	0	0
